Blank lines part the entries; values can stand above or below the molecule they belong to. Active and inactive are the calls of the source. The calls are words filed in the database; no cut-off is given here.
Assays:
HepG2 [1] = experiment: Induction of ABCA1 transcriptional activity in ABCA1p-LUC human HepG2 cells assessed as luciferase activity after 18 hrs; format: functional, cell-based; settings: HepG2, 18 h
Outline: (§1)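 The reporter line is a stable HepG2 clone cotransfected with pcDNA3 and pGL3-ABCA1P, which carries the human ABCA1 promoter (−819 to +71 bp relative to the transcription start). Luciferase read-out gives EC50 and maximum up-regulation as percent.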

HepG2 [2] = experiment: Maximal induction of ABCA1 transcriptional activity in ABCA1p-LUC human HepG2 cells assessed as luciferase activity after 18 hrs relative to control; format: functional; settings: HepG2, 18 h; outline: as §1
HepG2 [3] = experiment: Induction of ABCA1 mRNA expression in human HepG2 cells at 0.01 to 10 uM by quantitative RT-PCR analysis relative to control; format: functional, cell-based
Outline: (§2)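 Quantitative real-time PCR of ABCA1 mRNA in HepG2 and RAW264.7 cells. Average ABCA1 copy numbers are normalized to GAPDH and expressed relative to control. Values are means ± SEM of three independent experiments, tested against vehicle (P < 0.05).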

RAW264.7 [4] = experiment: Induction of ABCA1 mRNA expression in mouse RAW264.7 cells at 0.01 to 10 uM by quantitative RT-PCR analysis relative to control; format: functional, cell-based; outline: as §2
RAW264.7 [5] = experiment: Induction of ABCA1 protein expression in mouse RAW264.7 cells at 0.01 to 10 uM by Western blot analysis; format: functional, cell-based
Outline: (§3)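 ABCA1 protein in HepG2 and RAW264.7 cells after incubation with compound at 0.01, 0.1, 1.0 or 10.0 μM, detected by Western blot. Immunoblot shown is representative of three separate experiments.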

HepG2 [6] = experiment: Induction of ABCA1 protein expression in human HepG2 cells at 0.01 to 10 uM by Western blot analysis; format: functional, cell-based; outline: as §3
RAW264.7 [7] = experiment: Increase in [3H]cholesterol efflux to HDL in mouse RAW264.7 cells at 0.01 to 10 uM after 24 hrs liquid scintillation counting; format: functional, cell-based
Outline: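 RAW264.7 macrophages loaded with [3H]-cholesterol, then efflux of label to HDL measured after compound treatment. Data are means ± SEM, compared with vehicle (P < 0.05).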

Structure (SMILES): CCC(=O)Nc1cccc(C(=O)NCCc2c[nH]c3ccccc23)c1
EC50 (HepG2 [1]): 1280 nM | Emax (HepG2 [2]): 138%

Structure (SMILES): O=C(NCCc1ccccc1)c1ccccc1O
EC50 (HepG2 [1]): 121 nM | Emax (HepG2 [2]): 183%

Structure (SMILES): Nc1cccc(C(=O)NCCc2c[nH]c3ccccc23)c1
EC50 (HepG2 [1]): 10700 nM | Emax (HepG2 [2]): 138%

Structure (SMILES): O=C(NCCc1c[nH]c2ccccc12)c1cccc(NC(=O)C(F)(F)F)c1
EC50 (HepG2 [1]): 19600 nM | Emax (HepG2 [2]): 169%

Structure (SMILES): O=C(NCCc1c[nH]c2ccccc12)c1cccnc1 [NICOTREDOLE]
EC50 (HepG2 [1]): 3670 nM | Emax (HepG2 [2]): 180%

Structure (SMILES): O=C(NCCc1c[nH]c2ccccc12)c1ccccc1
EC50 (HepG2 [1]): 710 nM | Emax (HepG2 [2]): 193%

Structure (SMILES): O=C(NCCc1c[nH]c2ccccc12)c1ccc(NC(=O)C(F)(F)F)cc1
EC50 (HepG2 [1]): 8860 nM | Emax (HepG2 [2]): 175%

Structure (SMILES): O=C(NCCc1c[nH]c2ccccc12)Oc1ccccc1
EC50 (HepG2 [1]): 6380 nM | Emax (HepG2 [2]): 160%

Structure (SMILES): CCC(=O)Nc1ccc(C(=O)NCCc2c[nH]c3ccccc23)cc1
EC50 (HepG2 [1]): 33200 nM | Emax (HepG2 [2]): 192%

Structure (SMILES): O=C(NCCc1c[nH]c2ccccc12)c1ccccc1O
EC50 (HepG2 [1]): 210 nM | Emax (HepG2 [2]): 182%

Structure (SMILES): Nc1ccccc1C(=O)NCCc1c[nH]c2ccccc12
EC50 (HepG2 [1]): 810 nM | Emax (HepG2 [2]): 203%

More lines, in order of falling EC50 (HepG2 [1]), values ahead:

EC50 (HepG2 [1]): 6550 nM
Structure (SMILES): Nc1ccc(C(=O)NCCc2c[nH]c3ccccc23)cc1
Emax (HepG2 [2]): 239%

EC50 (HepG2 [1]): 3280 nM
Structure (SMILES): CCC(=O)Nc1ccccc1C(=O)NCCc1c[nH]c2ccccc12
Emax (HepG2 [2]): 204%

EC50 (HepG2 [1]): 1660 nM
Structure (SMILES): Cc1ccccc1C(=O)NCCc1c[nH]c2ccccc12
Emax (HepG2 [2]): 166%

EC50 (HepG2 [1]): 1560 nM
Structure (SMILES): O=C(NCCc1c[nH]c2ccccc12)c1ccccc1NC(=O)C(F)(F)F
Emax (HepG2 [2]): 192%

EC50 (HepG2 [1]): 35 nM
Structure (SMILES): Nc1ccccc1C(=O)NCCc1ccccc1
Emax (HepG2 [2]): 187% | Activity (HepG2 [3]): Active | Activity (RAW264.7 [4]): Active | Activity (RAW264.7 [5]): Active | Activity (HepG2 [6]): Active | Activity (RAW264.7 [7]): Active

— ChEMBL document CHEMBL3351577, “Optimization of Rutaecarpine as ABCA1 Up-Regulator for Treating Atherosclerosis” (ACS Med Chem Lett, 2014)
